PDI inh: inhibitors of human protein disulfide isomerase; P07237; PDI insulin aggregation turbidity, A650, 90 min; inhibition, % at 10 µM; 350,000 tested, 0.052% active; AID 588391;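 active = mean inhibition across replicates of 30% or more, whatever share of single replicates reach that level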
SIRT5 block: sirtuin-5 (human) deacylase inhibition. AID 652115. inhibition, % at 15 µM. 330,000 tested, 1.1% active. Purified SirT5, succinyl-peptide AMC, trypsin-coupled fluorescence; in the data active = inhibition above about 15%
Target sequence (Q9NXA8 whole entry, looked up): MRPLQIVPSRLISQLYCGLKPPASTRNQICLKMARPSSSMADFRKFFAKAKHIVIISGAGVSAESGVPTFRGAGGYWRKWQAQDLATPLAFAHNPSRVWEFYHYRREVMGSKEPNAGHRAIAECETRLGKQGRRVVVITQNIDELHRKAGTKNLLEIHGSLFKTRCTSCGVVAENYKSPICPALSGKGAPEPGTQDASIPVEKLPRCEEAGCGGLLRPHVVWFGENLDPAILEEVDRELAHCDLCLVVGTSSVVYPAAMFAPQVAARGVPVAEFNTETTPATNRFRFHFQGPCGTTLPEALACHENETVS
ERp5 block: ERp5 (human) disulfide isomerase inhibition; Q15084; ERp5 insulin aggregation, absorbance 650 nm, 90 min; inhibition, % at 9.99 µM; 350,000 tested, 0.05% active; AID 651711;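 active = mean replicate inhibition above about 25%, with every replicate also reaching it, limit read from the data, passing the limit was not always enough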
GSIS activator: GLuc luminescence reporter in INS-1E cells, primary screen for activators of glucose-dependent secretion of insulin; INS-1E GLuc reporter insulin secretion, 2-3 h; activation, % at 16.6 µM; 370,000 tested, 0.61% active;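 active = lowest replicate activation of at least 40%, so every replicate reaches that level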
S100A4 inh HTS: inhibitors of human S100A4 binding to myosin IIA peptide | S100A4/TAMRA-MyoIIA peptide fluorescence polarization | inhibition, % at 10.7 µM | 360,000 tested, 0.14% active | AID 652163;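 active = mean inhibition of at least 70% across replicates, with every replicate also reaching that level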
Target sequence (P26447 whole entry, looked up): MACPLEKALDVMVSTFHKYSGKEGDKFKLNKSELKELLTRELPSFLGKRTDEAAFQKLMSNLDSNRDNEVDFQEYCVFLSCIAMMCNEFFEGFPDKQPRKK
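Material: human S100A4 monomer with TAMRA-labelled myosin IIA peptide; buffer or medium: HEPES pH 7.2 with CaCl2, KCl, NaCl, DTT, Triton; compound dosing: one concentration per compound; schedule: 5 min incubation before reading; benchmarks: neutral control DMSO, positive control TFP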
A number is an active result; ! = repeats disagree. Compounds with a hit are over-represented: about 1.5% of the library has one in this group of screens.

Screening O=C(C[C@@H]1CC[C@@H]2[C@H](COC[C@@H](O)CN2Cc2ccc3c(c2)OCO3)O1)N1CCOCC1 returned SIRT5 block 27, ERp5 block inactive, GSIS activator inactive and S100A4 inh HTS inactive.
For N=c1n(CCN2CCCCC2)c2ccccc2n1CC(O)COc1ccccc1 (stereo not drawn) the results were PDI inh inactive and GSIS activator 42.
COCC#Cc1cnc2c(c1)C(=O)N([C@@H](C)CO)C[C@H](C)[C@H](CN(C)C(=O)Nc1cccc(F)c1)O2 was read as SIRT5 block inactive, ERp5 block inactive, GSIS activator inactive and S100A4 inh HTS inactive.
C[C@H](CO)N1C[C@H](C)[C@@H](CN(C)Cc2ccc(C(=O)O)cc2)Oc2c(NS(C)(=O)=O)cccc2C1=O was read as SIRT5 block inactive, ERp5 block inactive, GSIS activator inactive and S100A4 inh HTS inactive.
For O=C1N[C@@H](Cc2ccccc2)[C@@H](c2ccco2)O1 the results were PDI inh inactive, SIRT5 block 45, ERp5 block inactive, GSIS activator inactive and S100A4 inh HTS inactive.
Screening CCc1ccc(N2CCN(CCNC(=O)Nc3ccc(OC)cc3)CC2)cc1 returned PDI inh inactive, SIRT5 block inactive, ERp5 block inactive, GSIS activator inactive and S100A4 inh HTS inactive.
For C[C@H](CO)N1C[C@H](C)[C@@H](CN(C)Cc2ccc3c(c2)OCO3)Oc2ccc(NS(=O)(=O)c3ccc(Cl)cc3)cc2CC1=O the results were SIRT5 block 18, ERp5 block inactive, GSIS activator inactive and S100A4 inh HTS inactive.
CN(C)C(=O)c1ccc(-c2ccccc2[C@H]2[C@H](C#N)N(C(=O)C3CCC3)[C@H]2CO)cc1 was read as SIRT5 block inactive, ERp5 block inactive, GSIS activator inactive and S100A4 inh HTS inactive.
`C[C@@H]1CN([C@H](C)CO)C(=O)Cc2cc(NS(=O)(=O)c3ccccc3)ccc2O[C@H]1CN(C)Cc1ccc(Cl)c(Cl)c1` gave SIRT5 block 18, ERp5 block inactive, GSIS activator inactive and S100A4 inh HTS inactive.
For Cn1c(=O)c2[nH]cnc2n(C)c1=O the results were PDI inh inactive, SIRT5 block inactive, ERp5 block inactive, GSIS activator inactive and S100A4 inh HTS inactive.
Screening Cc1ccc(OCCNC(=O)C2CCCCC2)cc1 returned PDI inh inactive, SIRT5 block 19, ERp5 block inactive, GSIS activator inactive and S100A4 inh HTS inconclusive.
`COc1ccc2c(c1)C(=NNC(=O)c1ccccn1)c1cc(OC)ccc1-2` gave PDI inh inactive and GSIS activator 146.
Screening O=C(Cc1cccnc1)N1CC2(C1)[C@@H](c1ccccc1)[C@@H](CO)N2C(=O)C1CCCCC1 returned SIRT5 block inactive, ERp5 block inactive, GSIS activator inactive and S100A4 inh HTS inactive.
For C[C@@H]1CN([C@H](C)CO)C(=O)c2cccc(NC(=O)C3CCOCC3)c2O[C@@H]1CN(C)C(=O)Nc1ccc(C(F)(F)F)cc1 the results were SIRT5 block inactive, ERp5 block inactive, GSIS activator inactive and S100A4 inh HTS inactive.
COc1cccc(NC(=O)COc2ccc3c(c2)CCC3)c1 was read as PDI inh inactive, SIRT5 block inactive, ERp5 block inactive, GSIS activator inactive and S100A4 inh HTS inactive.
For COc1cccc(NC(=O)CN(C)CC(=O)NCc2ccc(F)cc2)c1 the results were PDI inh inactive, SIRT5 block inactive, ERp5 block inactive, GSIS activator inactive and S100A4 inh HTS inactive.
Screening CC(C)NC(=O)N(C)C[C@@H]1Oc2cc(-c3ccncc3)ccc2S(=O)(=O)N([C@H](C)CO)C[C@H]1C returned SIRT5 block inactive, ERp5 block inactive, GSIS activator inactive and S100A4 inh HTS 160.
C[C@H](CO)N1C[C@H](C)[C@@H](CN(C)Cc2cccc(F)c2)OCc2ccccc2-c2ccccc2C1=O was read as SIRT5 block inactive, ERp5 block inactive, GSIS activator inactive and S100A4 inh HTS inactive.
Screening O=C1ON=C(c2ccccc2)/C1=C/c1ccco1 returned PDI inh inactive, SIRT5 block 20, ERp5 block inactive, GSIS activator inactive and S100A4 inh HTS inactive.

Compound activity as filed in PubChem.
